Test results as given in ChEMBL document CHEMBL4406830, “Galloyl esters of trans-stilbenes are inhibitors of FASN with anticancer activity on non-small cell lung cancer cells” (Eur J Med Chem, 2019).
Converted amounts (≈) assume the structure as drawn. Blank lines part the entries; values can stand above or below the molecule they belong to. The source made the active and inactive calls. The calls are words filed in the database; no cut-off is given here.

Assays:
[1] = test system: NCI-H1703; assay: Antiproliferative activity against human NCI-H1703 cells expressing FASN assessed as reduction in cell viability after 72 hrs by MTS assay; assay type: functional, cell-based; details: NCI-H1703, 72 h
Method in brief: (§1)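 ATCC-sourced cells. H1299, H1650, H1703 and PC-9 were grown in RPMI 1640 with 10% FBS. A549 was grown in high-glucose DMEM with 10% FBS and 1 mM pyruvate. SAEC was grown in BEGM. Cells were seeded at 3 × 10^3 per well (H1650 3.5 × 10^3) and left to attach overnight. Serial dilutions from DMSO stocks were added, 0.1% DMSO final, for 72 h at 37 °C, 5% CO2. Medium was replaced, MTS added, and A490 read after 2 h. IC50 was taken from % viability versus log concentration, 3 experiments.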

[2] = test system: NCI-H1299; assay: Antiproliferative activity against human NCI-H1299 cells expressing FASN assessed as reduction in cell viability after 72 hrs by MTS assay; assay type: functional, cell-based; details: NCI-H1299, 72 h; method in brief: as §1
[3] = test system: NCI-H1703; assay: Antiproliferative activity against human NCI-H1703 cells expressing FASN assessed as growth inhibition at 25 uM after 72 hrs by MTS assay relative to control; assay type: functional; details: NCI-H1703, 72 h
Method in brief: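 H1703 cells were treated with a single 25 µM concentration for 72 h. Viability was measured by MTS at 490 nm, with 0.1% DMSO and media-only correction, relative to untreated control. Mean ± SD of n = 3 independent determinations, unpaired t test against control.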

[4] = test system: NCI-H1650; assay: Antiproliferative activity against human NCI-H1650 cells expressing FASN assessed as reduction in cell viability after 72 hrs by MTS assay; assay type: functional, cell-based; details: NCI-H1650, 72 h; method in brief: as §1
[5] = biological target: Fatty acid synthase (Homo sapiens) (UniProt P49327); assay: Inhibition of FASN in human PC9 cells harboring FASN expression and EGFR delE746-A750 mutant assessed as disruption of AKT/FASN positive feedback loop by measuring reduction in AKT expression at 100 uM after 48 hrs by Western immunoblot based densitometric assay relative to control; assay type: cell-based
Method in brief: (§2)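 PC-9 or H1703 cells were seeded at 8 × 10^5 per 100 mm dish and treated for 48 h at 1 or 5 µM (or 5, 50 and 100 µM). RIPA lysates were BCA-quantified and run on 8% SDS-PAGE, then transferred to PVDF. Blots were probed for FASN, AKT, phospho-AKT S473 and GAPDH and detected by ECL. Bands were quantified by densitometry and normalised to vehicle control.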

[6] = biological target: Fatty acid synthase (Homo sapiens) (UniProt P49327); assay: Inhibition of FASN in human NCI-H1703 cells expressing FASN assessed as disruption of AKT/FASN positive feedback loop by measuring decrease in phosphorylated AKT expression at 50 uM after 48 hrs by Western immunoblot based densitometric assay relative to control; assay type: cell-based; method in brief: as §2
[7] = biological target: Fatty acid synthase (Homo sapiens) (UniProt P49327); assay: Inhibition of FASN in human PC9 cells harboring FASN expression and EGFR delE746-A750 mutant assessed as disruption of AKT/FASN positive feedback loop by measuring reduction in phosphorylated AKT expression at 50 uM after 48 hrs by Western immunoblot based densitometric assay relative to control; assay type: cell-based; method in brief: as §2
[8] = biological target: Fatty acid synthase (Homo sapiens) (UniProt P49327); assay: Inhibition of FASN in human PC9 cells harboring FASN expression and EGFR delE746-A750 mutant assessed as disruption of AKT/FASN positive feedback loop by measuring reduction in AKT expression at 50 uM after 48 hrs by Western immunoblot based densitometric assay relative to control; assay type: cell-based; method in brief: as §2
[9] = biological target: Fatty acid synthase (Homo sapiens) (UniProt P49327); assay: Inhibition of FASN in human PC9 cells harboring FASN expression and EGFR delE746-A750 mutant assessed as disruption of AKT/FASN positive feedback loop by measuring reduction in phosphorylated AKT expression at 100 uM after 48 hrs by Western immunoblot based densitometric assay relative to control; assay type: cell-based; method in brief: as §2
[10] = biological target: Fatty acid synthase (Homo sapiens) (UniProt P49327); assay: Inhibition of FASN in human NCI-H1703 cells expressing FASN assessed as disruption of AKT/FASN positive feedback loop by measuring decrease in AKT expression at 100 uM after 48 hrs by Western immunoblot based densitometric assay relative to control; assay type: cell-based; method in brief: as §2
[11] = biological target: Fatty acid synthase (Homo sapiens) (UniProt P49327); assay: Inhibition of FASN in human NCI-H1703 cells expressing FASN assessed as disruption of AKT/FASN positive feedback loop by measuring decrease in phosphorylated AKT expression at 5 uM after 48 hrs by Western immunoblot based densitometric assay relative to control; assay type: cell-based; method in brief: as §2
[12] = biological target: Fatty acid synthase (Homo sapiens) (UniProt P49327); assay: Inhibition of FASN in human PC9 cells harboring FASN expression and EGFR delE746-A750 mutant assessed as disruption of AKT/FASN positive feedback loop by measuring decrease in FASN expression at 5 uM after 48 hrs by Western immunoblot based densitometric assay relative to control; assay type: cell-based; method in brief: as §2
[13] = biological target: Fatty acid synthase (Homo sapiens) (UniProt P49327); assay: Inhibition of FASN in human PC9 cells harboring FASN expression and EGFR delE746-A750 mutant assessed as disruption of AKT/FASN positive feedback loop by measuring decrease in FASN expression at 50 uM after 48 hrs by Western immunoblot based densitometric assay relative to control; assay type: cell-based; method in brief: as §2
[14] = biological target: Fatty acid synthase (Homo sapiens) (UniProt P49327); assay: Inhibition of FASN in human NCI-H1703 cells expressing FASN assessed as disruption of AKT/FASN positive feedback loop by measuring decrease in AKT expression at 5 uM after 48 hrs by Western immunoblot based densitometric assay relative to control; assay type: cell-based; method in brief: as §2
[15] = biological target: Fatty acid synthase (Homo sapiens) (UniProt P49327); assay: Inhibition of full length human FASN transfected in HeLa cell lysates at 10 uM using acetyl Co-A/malonyl Co-A as substrate preincubated with enzyme for 2 hrs followed by substrate addition measured after 10 mins in presence of NADPH by microplate reader analysis; assay type: subcellular; details: Lysate
Method in brief: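 Human FASN was made by in vitro translation from a FASN plasmid. Lysate was diluted 3:7 in 100 mM potassium phosphate, pH 6.5, 1 mM EDTA. It was preincubated with compound (10 µM final) for 2 h at 37 °C. Buffer containing acetyl-CoA (55 µM) and NADPH (330 µM) was added, then the reaction was started with malonyl-CoA (500 µM stock). A340 was read at 0 and 10 min; triplicates.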

[16] = biological target: Fatty acid synthase (Homo sapiens) (UniProt P49327); assay: Inhibition of FASN in human NCI-H1703 cells expressing FASN assessed as disruption of AKT/FASN positive feedback loop by measuring decrease in FASN expression at 5 uM after 48 hrs by Western immunoblot based densitometric assay relative to control; assay type: cell-based; method in brief: as §2
[17] = biological target: Fatty acid synthase (Homo sapiens) (UniProt P49327); assay: Inhibition of FASN in human NCI-H1703 cells expressing FASN assessed as disruption of AKT/FASN positive feedback loop by measuring decrease in FASN expression at 100 uM after 48 hrs by Western immunoblot based densitometric assay relative to control; assay type: cell-based; method in brief: as §2
[18] = biological target: Fatty acid synthase (Homo sapiens) (UniProt P49327); assay: Inhibition of FASN in human NCI-H1703 cells expressing FASN assessed as disruption of AKT/FASN positive feedback loop by measuring decrease in phosphorylated AKT expression at 100 uM after 48 hrs by Western immunoblot based densitometric assay relative to control; assay type: cell-based; method in brief: as §2
[19] = biological target: Fatty acid synthase (Homo sapiens) (UniProt P49327); assay: Inhibition of FASN in human NCI-H1703 cells expressing FASN assessed as disruption of AKT/FASN positive feedback loop by measuring decrease in FASN expression at 50 uM after 48 hrs by Western immunoblot based densitometric assay relative to control; assay type: cell-based; method in brief: as §2
[20] = biological target: Fatty acid synthase (Homo sapiens) (UniProt P49327); assay: Inhibition of FASN in human NCI-H1703 cells expressing FASN assessed as disruption of AKT/FASN positive feedback loop by measuring decrease in AKT expression at 50 uM after 48 hrs by Western immunoblot based densitometric assay relative to control; assay type: cell-based; method in brief: as §2
[21] = biological target: Fatty acid synthase (Homo sapiens) (UniProt P49327); assay: Inhibition of FASN in human PC9 cells harboring FASN expression and EGFR delE746-A750 mutant assessed as disruption of AKT/FASN positive feedback loop by measuring reduction in AKT expression at 5 uM after 48 hrs by Western immunoblot based densitometric assay relative to control; assay type: cell-based; method in brief: as §2
[22] = biological target: Fatty acid synthase (Homo sapiens) (UniProt P49327); assay: Inhibition of FASN in human PC9 cells harboring FASN expression and EGFR delE746-A750 mutant assessed as disruption of AKT/FASN positive feedback loop by measuring decrease in FASN expression at 100 uM after 48 hrs by Western immunoblot based densitometric assay relative to control; assay type: cell-based; method in brief: as §2
[23] = biological target: Fatty acid synthase (Homo sapiens) (UniProt P49327); assay: Inhibition of FASN in human PC9 cells harboring FASN expression and EGFR delE746-A750 mutant assessed as disruption of AKT/FASN positive feedback loop by measuring reduction in phosphorylated AKT expression at 5 uM after 48 hrs by Western immunoblot based densitometric assay relative to control; assay type: cell-based; method in brief: as §2
[24] = test system: PC-9; assay: Induction of apoptosis in human PC9 cells harboring FASN expression and EGFR delE746-A750 mutant assessed as cell death at 5 to 100 uM after 72 hrs by Annexin-V FITC/PI staining-based flow cytometry; assay type: functional
[25] = test system: NCI-H1703; assay: Induction of apoptosis in human NCI-H1703 cells expressing FASN assessed as cell death at 5 to 100 uM after 72 hrs by Annexin-V FITC staining/PI-based flow cytometry; assay type: functional
[26] = Kinetic solubility of the compound in universal buffer at pH 7.4 measured at 25 degC after 24 hrs by UV/Visible spectroscopic analysis; assay type: physicochemical; details: read-out: Kinetic_solubility

Chain of Fatty acid synthase (Homo sapiens) (P49327 whole entry, looked up): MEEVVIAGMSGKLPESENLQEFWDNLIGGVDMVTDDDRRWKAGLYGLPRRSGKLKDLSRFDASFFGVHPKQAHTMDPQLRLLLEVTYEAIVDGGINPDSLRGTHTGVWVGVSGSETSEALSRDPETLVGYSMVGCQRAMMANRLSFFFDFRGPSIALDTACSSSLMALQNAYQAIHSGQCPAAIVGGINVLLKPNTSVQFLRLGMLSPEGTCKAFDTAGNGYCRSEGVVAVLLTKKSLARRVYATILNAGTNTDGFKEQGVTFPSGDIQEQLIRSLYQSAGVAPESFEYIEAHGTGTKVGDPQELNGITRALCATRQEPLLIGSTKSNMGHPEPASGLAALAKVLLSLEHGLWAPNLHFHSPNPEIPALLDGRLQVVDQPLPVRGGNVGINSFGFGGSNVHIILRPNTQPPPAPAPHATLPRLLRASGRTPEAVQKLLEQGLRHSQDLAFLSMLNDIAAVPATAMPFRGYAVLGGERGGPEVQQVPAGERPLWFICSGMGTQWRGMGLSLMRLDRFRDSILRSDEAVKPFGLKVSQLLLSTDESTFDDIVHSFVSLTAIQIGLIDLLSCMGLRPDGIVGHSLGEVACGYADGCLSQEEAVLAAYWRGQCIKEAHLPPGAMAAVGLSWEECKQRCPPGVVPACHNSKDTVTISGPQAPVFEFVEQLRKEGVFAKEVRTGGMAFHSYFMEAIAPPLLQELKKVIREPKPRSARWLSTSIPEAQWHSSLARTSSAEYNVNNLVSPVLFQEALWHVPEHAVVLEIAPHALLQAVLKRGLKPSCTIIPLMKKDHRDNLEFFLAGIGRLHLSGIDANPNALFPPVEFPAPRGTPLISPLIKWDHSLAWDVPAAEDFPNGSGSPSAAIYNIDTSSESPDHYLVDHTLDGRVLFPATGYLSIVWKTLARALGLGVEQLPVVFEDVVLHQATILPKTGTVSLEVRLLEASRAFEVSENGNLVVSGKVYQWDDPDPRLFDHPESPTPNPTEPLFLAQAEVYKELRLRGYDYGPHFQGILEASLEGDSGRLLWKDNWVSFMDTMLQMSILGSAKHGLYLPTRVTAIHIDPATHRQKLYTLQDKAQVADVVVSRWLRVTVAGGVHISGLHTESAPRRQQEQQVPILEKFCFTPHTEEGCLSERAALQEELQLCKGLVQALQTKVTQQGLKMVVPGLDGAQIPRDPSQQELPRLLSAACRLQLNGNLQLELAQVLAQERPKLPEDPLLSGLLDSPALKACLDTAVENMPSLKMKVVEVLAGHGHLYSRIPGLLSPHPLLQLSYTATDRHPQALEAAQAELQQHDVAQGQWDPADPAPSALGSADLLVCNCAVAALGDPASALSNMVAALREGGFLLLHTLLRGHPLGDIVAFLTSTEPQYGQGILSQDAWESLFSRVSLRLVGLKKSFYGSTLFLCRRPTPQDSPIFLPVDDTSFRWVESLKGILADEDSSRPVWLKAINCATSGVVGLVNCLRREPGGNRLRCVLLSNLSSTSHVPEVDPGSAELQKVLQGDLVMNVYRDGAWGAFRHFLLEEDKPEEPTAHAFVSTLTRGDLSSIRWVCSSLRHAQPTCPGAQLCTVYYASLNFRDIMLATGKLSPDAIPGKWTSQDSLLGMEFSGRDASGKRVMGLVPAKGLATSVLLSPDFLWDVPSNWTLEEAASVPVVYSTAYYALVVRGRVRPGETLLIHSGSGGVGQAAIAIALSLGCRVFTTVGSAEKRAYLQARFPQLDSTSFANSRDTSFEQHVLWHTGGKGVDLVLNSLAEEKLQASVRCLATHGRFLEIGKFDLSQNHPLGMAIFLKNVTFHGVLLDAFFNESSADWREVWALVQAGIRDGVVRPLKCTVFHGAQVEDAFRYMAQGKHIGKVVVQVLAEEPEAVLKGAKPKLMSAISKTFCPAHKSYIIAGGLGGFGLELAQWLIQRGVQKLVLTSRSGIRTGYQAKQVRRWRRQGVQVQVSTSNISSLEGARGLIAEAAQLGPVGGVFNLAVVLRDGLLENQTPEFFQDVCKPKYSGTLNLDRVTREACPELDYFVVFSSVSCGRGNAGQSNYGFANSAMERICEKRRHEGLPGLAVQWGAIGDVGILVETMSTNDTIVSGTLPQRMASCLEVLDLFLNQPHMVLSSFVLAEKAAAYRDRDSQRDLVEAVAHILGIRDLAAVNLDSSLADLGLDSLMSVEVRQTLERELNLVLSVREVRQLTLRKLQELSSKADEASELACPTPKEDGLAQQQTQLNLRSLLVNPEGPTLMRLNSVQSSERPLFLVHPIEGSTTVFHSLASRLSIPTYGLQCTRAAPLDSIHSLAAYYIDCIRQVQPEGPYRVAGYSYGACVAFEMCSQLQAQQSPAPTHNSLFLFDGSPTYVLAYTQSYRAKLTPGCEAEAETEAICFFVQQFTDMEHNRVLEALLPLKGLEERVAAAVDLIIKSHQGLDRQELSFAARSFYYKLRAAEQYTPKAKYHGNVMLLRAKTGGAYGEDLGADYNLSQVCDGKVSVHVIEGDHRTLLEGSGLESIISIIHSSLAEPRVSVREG

SMILES: COc1cc(C(=O)Oc2ccc(/C=C/c3ccccc3)cc2)cc(OC)c1OC
inhibition at 25 µM [3]: < 50%

SMILES: O=C(Oc1ccc(-c2cccc3ccccc23)cc1)c1cc(O)c(O)c(O)c1
inhibition at 25 µM [3]: < 50%

SMILES: O=C(Oc1cccc2c1CCCC2OC(=O)c1cc(O)c(O)c(O)c1)c1cc(O)c(O)c(O)c1 (centres undefined)
IC50 [1]: 6.5 µM
IC50 [2]: 10.2 µM
inhibition at 25 µM [3]: > 50%
IC50 [4]: 36 µM

SMILES: O=C(Oc1cccc(/C=C/c2ccccc2)c1)c1cc(O)c(O)c(O)c1
inhibition at 25 µM [3]: < 50%

SMILES: COc1cc(C(=O)Oc2ccc(Cc3ccc(OC(=O)c4cc(OC)c(OC)c(OC)c4)cc3)cc2)cc(OC)c1OC
inhibition at 25 µM [3]: < 50%

Continued, in another order:

IC50 [1]: 8.9 µM
IC50 [2]: 11 µM
IC50 [4]: 14.1 µM
SMILES: O=C(Oc1ccc(/C=C/c2cccc(OC(=O)c3ccc(O)c(O)c3)c2)cc1)c1ccc(O)c(O)c1
inhibition at 25 µM [3]: > 50%

Ratio [5]: 0.98
Ratio [6]: 0.82
Ratio [7]: 0.95
Ratio [8]: 1.01
Ratio [9]: 0.88
Ratio [10]: 1
Ratio [11]: 0.97
Ratio [12]: 0.99
Ratio [13]: 1.01
Ratio [14]: 1.09
inhibition [15]: inactive
Ratio [16]: 1.05
Ratio [17]: 1.05
Ratio [18]: 0.73
Ratio [19]: 1.12
Ratio [20]: 0.99
Ratio [21]: 0.99
Ratio [22]: 1.04
Ratio [23]: 1.02
SMILES: COc1cc(C(=O)Oc2ccc(/C=C/c3cccc(OC(=O)c4cc(OC)c(OC)c(OC)c4)c3)cc2)cc(OC)c1OC
inhibition at 25 µM [3]: < 50%
Activity [24]: inactive
Activity [25]: inactive

IC50 [1]: 39.3 µM
IC50 [2]: 25.9 µM
IC50 [4]: 122 µM
SMILES: O=C(Oc1ccccc1Cc1ccccc1OC(=O)c1cc(O)c(O)c(O)c1)c1cc(O)c(O)c(O)c1
inhibition at 25 µM [3]: > 50%

IC50 [1]: 17.2 µM
IC50 [2]: 37.2 µM
IC50 [4]: 40.2 µM
SMILES: O=C(Oc1ccc(/C=C/c2cccc(OC(=O)c3ccc(O)cc3)c2)cc1)c1ccc(O)cc1
inhibition at 25 µM [3]: > 50%

IC50 [1]: 6.2 µM
IC50 [2]: 8.6 µM
IC50 [4]: 49.7 µM
SMILES: O=C(Oc1ccc(Cc2ccc(OC(=O)c3cc(O)c(O)c(O)c3)cc2)cc1)c1cc(O)c(O)c(O)c1
inhibition at 25 µM [3]: > 50%

solubility kinetic at 24 h [26]: 0.4 µM (≈ 0.196 µg/mL)
IC50 [1]: 5.8 µM
IC50 [2]: 4.2 µM
IC50 [4]: 7.4 µM
SMILES: O=C(Oc1ccc(-c2ccc(OC(=O)c3cc(O)c(O)c(O)c3)cc2)cc1)c1cc(O)c(O)c(O)c1

IC50 [1]: 11.2 µM
IC50 [2]: 8.5 µM
IC50 [4]: 16 µM
SMILES: O=C(Oc1ccc(/C=C/c2ccccc2)cc1)c1cc(O)c(O)c(O)c1
inhibition at 25 µM [3]: > 50%
